What was measured:
Mus musculus = species: Mus musculus; experiment: Cellular cytotoxicity in normal mouse spleen stimulated with concanavalin A; format: functional
Summary of the method: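 Normal murine spleen cells at 2.5 × 10^6 or 5 × 10^6 cells/mL in complete RPMI 1640 with 10% FCS, stimulated with ConA 2.5 µg/mL. Analogue range added in triplicate, incubated 48 h at 37 °C, 5% CO2. MTT then added for 4-6 h, formazan dissolved in acidified 2-propanol, OD at 600 nm. CC50 by linear interpolation against untreated controls.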

H9 = experiment: Cellular cytotoxicity against human lymphocytic cell lines H-9.; format: functional
Summary of the method: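 H-9 and CCRF-CEM human lymphocytic lines subcultured in complete RPMI 1640 with 10% FCS, without ConA or β-mercaptoethanol, at 6.25 × 10^5 and 2 × 10^6 cells/mL. Triplicate wells given a range of analogue concentrations at 37 °C, 5% CO2 for 48 h, then MTT 4-6 h, read at 600 nm. CC50 by linear interpolation versus untreated cells; data from both lines pooled.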

[1] = target: Human immunodeficiency virus type 1 reverse transcriptase (Human immunodeficiency virus 1, UniProt Q72547); experiment: Inhibitory activity against HIV-reverse transcriptase (HIV-RT)

SMILES | IC50 [1] [µM] | CC50 (Mus musculus) [µM] | CC50 (H9) [µM]
CC(=O)NC1=CC(=O)c2ccc(-c3[nH]c(C(=O)O)cc4c5ccccc5nc3-4)nc2C1=O | 13.3 | 47 | 81
COC(=O)c1[nH]c(-c2ccc3c(n2)C(=O)C(NC(C)=O)=CC3=O)c2nc3ccccc3c-2c1C | 15.1 | 62 | 31
CCCCOC(=O)c1cc2c([nH]c3ccccc32)c(-c2ccc3c(n2)C(=O)C(NC(=O)CCC)=CC3=O)n1 [LAV12] | 5.8 | 81 | 50

The next lines start with results.

IC50 [1] [µM] | SMILES | CC50 (Mus musculus) [µM] | CC50 (H9) [µM]
12.7 | CC(=O)NC1=CC(=O)c2ccc(-c3[nH]c(C(N)=O)cc4c5ccccc5nc3-4)nc2C1=O | 50 | 95
3 | CC(=O)NC1=CC(=O)c2ccc(-c3[nH]c(C(=O)OCCOP(=O)(O)O)cc4c5ccccc5nc3-4)nc2C1=O | 29 | 27
